# From PubChem BioAssay
# ASAP1 GAP inh: blocks human ASAP1-stimulated Arf1 GTP hydrolysis | Q9ULH1 | GDP FP detection | inhibition, % at 16.5 µM | hit rate 0.19% among 360,000 | AID 624377; in the data active = inhibition above about 25%;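 note: 0% = vehicle with enzyme and substrate and 100% = no enzyme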
# Rev-erbA mod: Rev-erb alpha (human) modulation | activity, % at 10 µM | hit rate 0.79% among 370,000 | Rev-erbα–FITC-DNA binding, fluorescence polarization, 90 min | P20393;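 active = activity above about 14%, limit read from the data; passing the limit was not always enough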;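 note: 0% = DMSO wells with 35 nM protein and 100% = DMSO wells with 750 nM protein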
# MsrA act: activates bovine MsrA enzyme. purified bovine MsrA, absorbance read-out. activation, % at 10.6 µM. hit rate 0.3% among 360,000; in the data active = activation above about 7.5%;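 note: 0% = vehicle and 100% = reference activator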
# HGIII-sPLA2 inh: Blocks human group III sPLA2 activity; QFRET BODIPY PC-A2 liposome hydrolysis, fluorescence; AID 743126; inhibition, % at 12.2 µM; hit rate 0.56% among 370,000;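 active = inhibition above mean plus 3 SD of compounds lying within the high and low control bounds, cut at about 19% in these data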;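 note: 0% = median of test compound wells and 100% = no enzyme DMSO wells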
# Target sequence (Q9NZ20 whole entry, looked up): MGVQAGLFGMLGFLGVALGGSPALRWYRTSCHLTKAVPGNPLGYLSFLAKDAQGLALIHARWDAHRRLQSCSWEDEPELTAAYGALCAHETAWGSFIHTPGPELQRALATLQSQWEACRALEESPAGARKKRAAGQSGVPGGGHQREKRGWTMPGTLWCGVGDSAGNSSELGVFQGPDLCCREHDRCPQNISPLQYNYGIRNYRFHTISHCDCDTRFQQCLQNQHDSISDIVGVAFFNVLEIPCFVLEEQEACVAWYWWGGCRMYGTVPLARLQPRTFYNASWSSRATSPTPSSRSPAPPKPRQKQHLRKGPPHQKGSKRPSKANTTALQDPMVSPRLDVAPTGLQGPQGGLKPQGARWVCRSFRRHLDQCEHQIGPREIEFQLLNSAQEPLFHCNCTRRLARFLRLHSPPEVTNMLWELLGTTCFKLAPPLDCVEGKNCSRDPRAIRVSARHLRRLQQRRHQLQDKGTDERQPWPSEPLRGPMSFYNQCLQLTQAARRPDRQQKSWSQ
# ARFGAP1 inhibitor: rat ARFGAP1 inhibition; Q62848; hit rate 0.26% among 360,000; AID 651572; Arfgap1-stimulated ARF1 GTP hydrolysis, GDP FP detection; inhibition, % at 16.5 µM;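 active = inhibition above a per-plate limit, mean inhibition of low control wells plus 3 SD, cut at about 25% in these data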;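 note: 0% = DMSO wells with enzyme and 100% = wells lacking Arfgap1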
# Target sequence (Q62848 1-136 limits assumed): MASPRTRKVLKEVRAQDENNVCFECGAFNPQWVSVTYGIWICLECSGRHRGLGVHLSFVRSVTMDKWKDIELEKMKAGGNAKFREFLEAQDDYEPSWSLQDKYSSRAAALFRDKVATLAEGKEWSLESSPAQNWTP
#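 Material: truncated rat Arfgap1 GAP domain; Incubation: compound-enzyme preincubation 20 min, reaction 120 min, detection 60 min, 25 °C; Read-out: percent inhibition of Arfgap1-stimulated GTP hydrolysis; Technique: FP, GDP Alexa 633 tracer displaced from anti-GDP antibody, 620/688 nm; Controls: No-Arfgap1 wells (100%) versus DMSO full-reaction wells (0%); Replication: single well per compound.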
# MsrA inhibitor: bovine MsrA inhibition. purified bovine MsrA, absorbance read-out. inhibition, % at 15.5 µM. hit rate 0.75% among 360,000; in the data active = inhibition above about 4.5%;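 note: 0% = vehicle wells with enzyme and 100% = reference inhibitor wells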
# Rev-erbA confirm: confirmation of modulators of human Rev-erb alpha DNA binding. shares compounds with Rev-erbA mod. Rev-erb alpha FITC-DNA binding, fluorescence polarization, 90 min. activation, % at 25 µM. hit rate 61% among 3,000;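 active = activation at or above a set limit, or at least 3 SD above the negative control mean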;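 note: 0% = 35 nM protein with DMSO and 100% = 750 nM protein high control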
# RORg counter: RORgamma DNA-binding activity, dose-response counter-screen. AID 1259320. hit rate 8% among 910. shares compounds with Rev-erbA mod. IC50, µM. purified RORgamma protein-FITC-DNA binding, fluorescence polarization;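 active = Compounds whose fitted half-maximal concentration for disrupting protein-DNA binding is below 10 micromolar; the record names Rev-erb in its text, so the target is in doubt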
# Numbers without * were called inactive; i = inactive; x = no result given. Sampled rows, rich in hits. Any-hit rate of the full collection: about 2.7%.
SMILES,ASAP1 GAP inh,Rev-erbA mod,MsrA act,HGIII-sPLA2 inh,ARFGAP1 inhibitor,MsrA inhibitor,Rev-erbA confirm,others
O=C(Nc1ccccn1)c1cc(-c2cccnc2)nc2ccc(Br)cc12,-12,13,-2,5,-8,1,x,
COc1cc(C(=O)Nc2nnc(-c3sccc3C)s2)cc(OC)c1OC,3,93*,-2,-6,2,2,117*,RORg counter=>40
COC(=O)c1ccc(N/C=C/C(=O)c2ccc(OC)c(OC)c2)cc1,5,23*,-2,4,14,2,12,
O=[N+]([O-])c1ccc(C=CC=Cc2ccccc2)cc1,-10,-3,-4,1,2,0,x,
Cc1cc(NC(=O)CSc2nc(-c3cccs3)nc3ccccc23)no1,-5,28*,0,-1,3,1,19*,
Cc1ccc(/C=N/NC(=S)NC2CCS(=O)(=O)C2)cc1 (stereo not drawn),-4,1,-3,7,8,2,x,
Cc1ccc2[nH]c(=O)c3cc(C(=O)N(C)C4CCCCC4)sc3c2c1,-8,21*,-13,9,-7,1,-1,
N#Cc1cc2cc3c(cc2nc1N1CCCCC1)OCCO3,7,0,-4,7,11,2,x,
Cc1sc(NC(=O)c2ccccc2)c(C(=O)NC(C)C)c1C,-6,24*,-3,-5,-5,0,3,
Cc1cc(-c2csc3nc[nH]c(=S)c23)cc(C)c1C,-5,61*,-3,6,-9,1,62*,RORg counter=>40
C=CS(=O)(=O)N(Cc1nnn(Cc2ccccc2)c1Br)[C@@H](CC(C)C)C(=O)OC,x,-6,x,9,x,x,x,
O=C(NC(=S)Nc1cccc(NC(=S)NC(=O)c2ccco2)n1)c1ccco1,-2,1,-9,9,6,1,x,
CN(C)/C=C1\C=C2C(=O)c3ccccc3N2C1=O,0,340*,-4,-37,-1,0,229*,RORg counter=1.1*
CN(C)c1ccc(/C=C(/C#N)C(=O)NCc2ccccc2)o1,0,33*,-5,-13,14,1,11,
Cc1cc2cc(CN(Cc3ccco3)C(=O)C3CCCCC3)c(=O)[nH]c2cc1C,0,43*,0,2,2,-1,44*,
O=S1(=O)c2ccc(N3CCC[C@H]3CO)cc2OCCCN1C1CC1,x,7,x,-8,x,x,x,
CCN(c1cccc(C)c1)S(=O)(=O)c1cc2c3c(c1)CCC(=O)N3CCC2,15,53*,-10,-9,-2,0,62*,RORg counter=>40
C=CCOc1ccc(/C=N\NC(N)=S)cc1,-5,3,-6,11,1,2,x,
Cc1ccc(C)c(NC(=O)CN(C)C(=O)c2ccc(-c3ccc(Cl)cc3)o2)c1,8,26*,-9,9,14,-1,18*,
Cc1ccc2c(c1)c1c(n2CC(O)CN2CCCCC2C)CCCC1 (stereo not drawn),-2,-4,0,-13,2,0,x,
CCCCn1c(CCc2ccccc2)nc2cc3[nH]c(=O)c(C(C)C)nc3cc21,1,-1,4,-18,7,1,x,
CC(C)C[C@@H](CN1CCC[C@@H]1CN1C(=S)NC[C@@H]1Cc1ccc(O)cc1)N1C[C@H](Cc2ccc(O)cc2)N(CC2CCCCCC2)C1=S,-7,-1,-8,-14,16,0,x,
CCOC(=O)c1c(NC2=NS(=O)(=O)c3ccccc32)sc2c1CCC(C)C2 (stereo not drawn),3,41*,-4,0,3,0,14,
CC(=O)Nc1ccc(NC(=S)NC(=O)/C=C/c2ccc(Cl)cc2)cc1,-9,-3,-1,1,0,-1,x,
COc1ccc(-c2cc(-c3ccc(Br)cc3)nc3ncnn23)cc1OC,9,25*,-13,3,2,1,8,
SMILES,ASAP1 GAP inh,Rev-erbA mod,MsrA act,HGIII-sPLA2 inh,ARFGAP1 inhibitor,MsrA inhibitor,Rev-erbA confirm,others
Cc1ccc(-c2cc(-c3ccccc3Cl)c(C#N)c(N)n2)o1,-18,0,-6,2,11,1,x,
Oc1ccccc1-c1nnc(-c2ccc(C(F)(F)F)cc2)o1,5,39*,-8,-4,-5,1,23*,
COCCCNc1nc2c(-c3ccc(C)cc3)nnn2c2ccccc12,1,65*,-14,16,7,0,35*,RORg counter=i
CCOC(=O)c1c(C)nc2sc3c(=O)n(-c4ccc(OC)cc4)cnc3c2c1-c1ccc(OC)cc1,-3,35*,-1,-1,3,0,-14,
COc1ccc2cc(C3CC(c4cccs4)=NN3C(C)=O)c(Cl)nc2c1 (stereo not drawn),-13,41*,-4,11,-8,1,32*,RORg counter=>40
O=C(Cc1c[nH]c2ccccc12)Nc1ccc(Nc2cccnc2)c(-c2ccc(Oc3ccccc3)cc2)c1,6,6,x,-14,17,1,x,
COc1ccc(CNC(=O)OC2CC3CC2[C@H]2CCCCN2C3=O)cc1 (stereo partly drawn),-7,-2,-1,-2,5,0,x,
COCCNC(=O)c1ccc2c(=O)n(CCCN3CCCC3=O)c(=S)[nH]c2c1,-4,2,-5,-2,1,1,x,
FC(F)(F)C(F)(F)C(F)(F)C(F)(F)C(F)(F)F,x,-5,x,x,x,x,x,
Cc1ccc(-c2nnc(-n3ncc(C#N)c3N)c3ccccc23)cc1C,5,33*,-5,-5,0,0,27*,
C=CCNc1nc(NCCOc2ccccc2Cl)c2sc(-c3ccccc3)cc2n1,19,1,-1,17,13,1,x,
OC[C@@H](O)[C@H](O)[C@@H](O)[C@H](O)CO,x,-4,x,x,x,x,x,
N#CN1CCC(NS(=O)(=O)c2ccc(F)cc2)C1 (stereo not drawn),x,4,x,1,x,x,x,
c1ccc2c(c1)CCN(c1nc3ccccc3n3cnnc13)C2,-2,4,-5,-4,-1,1,x,
COc1cccc(CNC(=O)C[C@H]2CC[C@H]3[C@@H](COc4ccc(NC(=O)c5cccs5)cc4C(=O)N3C)O2)c1,x,60*,x,-28,x,x,43*,RORg counter=>40
N#C/C(C(=O)Oc1ccccc1)=C1/Nc2ccccc2-c2ccccc21,6,44*,-2,-9,-17,1,31*,
COc1ccc(-c2nc3c4ccccc4ccn3c2C=O)cc1,12,53*,-1,19,-3,-1,93*,RORg counter=>40
CCS(=O)(=O)Nc1cccc(C2=NN(C(=O)c3ccco3)C(c3ccco3)C2)c1 (stereo not drawn),7,-3,-3,-10,0,3,x,
Cc1ccccc1OCC(=O)Nc1cccc2nsnc12,-9,105*,1,0,14,-1,55*,RORg counter=i
CC(C)(C)NC(=O)c1cc2c(ccc3ccccc32)oc1=O,-8,37*,-1,0,3,-1,25*,
